Results of several laboratories.
Organism: Nakaseomyces glabratus
Read-out: microbial growth

`COc1cc(-c2ccc(C(C)(C)C)cc2)cc(C(C)C#Cc2c(C)nc(N)nc2N)c1` (centres unmarked) gave an MIC of 207 µg/mL (resazurin).
The MIC of `CCCCCCCCCCN1CCNCC1` is reported as 7.8 µg/mL (broth dilution; ATCC2001; 48 h).
For `C[C@@H]1[C@H](O)[C@@H](C)/C=C/C=C/C=C/C=C/C=C/C=C/C=C/[C@H](O[C@@H]2O[C@H](C)[C@@H](O)[C@H](N)[C@@H]2O)C[C@@H]2O[C@](O)(C[C@@H](O)C[C@@H](O)[C@H](O)CC[C@@H](O)C[C@@H](O)CC(=O)O[C@H]1C)C[C@H](O)[C@H]2C(=O)O`, the MIC was 0.68 µM (ATCC90030).
`CCC(C#Cc1c(C)nc(N)nc1N)c1cc(OC)c(OC)c(OC)c1` (centres unmarked) gave an MIC of 89 µg/mL (resazurin).
`CCCCCOc1c(OC)cc(NC(C)CCCNC(=O)C(N)C(C)CC)c2nc(C(C)(C)C)ccc12` (centres unmarked) has an MIC of > 20 µg/mL (broth dilution; ATCC90030).
The MIC of `Fc1ccc(C2(Cn3cncn3)CO2)c(F)c1` (centres unmarked) is reported as > 31.3 µg/mL (broth dilution; ATCC2001; 48 h).
The MIC of `OC(Cn1cncn1)(Cn1cncn1)c1ccc(F)cc1F` is reported as 4 µg/mL (clinical isolate).
`CCCCCCCCCCCCCCN1CCNCC1` gave an MIC of 0.975 µg/mL (broth dilution; ATCC2001; 48 h).
The MIC of `CCCCCCCCOc1c(OC)cc(NC(C)CCCNC(=O)C2CCCN2)c2nc(C(C)(C)C)ccc12` (centres unmarked) is reported as 20 µg/mL (broth dilution; ATCC90030).
For `C[C@@H]1[C@H](O)[C@@H](C)/C=C/C=C/C=C/C=C/C=C/C=C/C=C/[C@H](O[C@@H]2O[C@H](C)[C@@H](O)[C@H](N)[C@@H]2O)C[C@@H]2O[C@](O)(C[C@@H](O)C[C@@H](O)[C@H](O)CC[C@@H](O)C[C@@H](O)CC(=O)O[C@H]1C)C[C@H](O)[C@H]2C(=O)O`, the MIC was 1.25 µg/mL (broth dilution).
The MIC of `COc1cc(NC(C)CCCN)c2nc(C(C)(C)C)ccc2c1Oc1ccc(Cl)c(Cl)c1` (centres unmarked) is reported as 20 µg/mL (broth dilution; ATCC90030).
With `OC(CNCCN1CCOCC1)(Cn1cncn1)c1ccc(F)cc1F` (centres unmarked) the MIC was 31.3 µg/mL (broth dilution; ATCC2001; 48 h).
For `C[C@@H]1[C@H](O)[C@@H](C)/C=C/C=C/C=C/C=C/C=C/C=C/C=C/[C@H](O[C@@H]2O[C@H](C)[C@@H](O)[C@H](N)[C@@H]2O)C[C@@H]2O[C@](O)(C[C@@H](O)C[C@@H](O)[C@H](O)CC[C@@H](O)C[C@@H](O)CC(=O)O[C@H]1C)C[C@H](O)[C@H]2C(=O)O`, the MIC was 0.63 µg/mL (broth dilution; ATCC90030).
`OC(Cn1cncn1)(Cn1cncn1)c1ccc(F)cc1F` has an MIC of 8 µg/mL (broth dilution; MY1381).
